# Assay results from ChEMBL document CHEMBL4477203 (J Med Chem, 2016).
# Numbered stars: 1 amine (or outer) side, 2 acyl side, 3 side chain; on linkers, the order of the positions; unused ones are H or OH. Bridge positions count the residues as written; N and C are the ends. Square brackets hold non-standard residues; d marks the D form. Peptide text beside a SMILES is read from it. I, II: the chains in the order shown. X2 = NCCCCNC(=O)/N=C(\N)NCCC[C@H](N[*:1])C(=O)[*:2]; Suberoyl = O=C(CCCCCCC(=O)[*:2])[*:1]
# Experiments:
# [1] = target: T1, Neuropeptide Y receptor type 4 (Homo sapiens, UniProt P50391); experiment: Intrinsic activity at human NPY Y4 receptor expressed in HEK293 cells co-expressing CRE-Luc gene assessed as inhibition of forskolin stimulated luciferase activity after 4.5 hrs by luminescence assay relative to pancreatic polypeptide; format: functional, cell-based
# How it was run: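 HEK293 cells stably co-transfected with a CRE-controlled firefly luciferase reporter and hY4R, tested in phenol-red-free DMEM, pH 7.4. […] The maximal inhibition by PP was set to 0% activity (α = 1.0). Data are means ± SEM of at least 3 experiments in triplicate.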
# [2] = target: T1, Neuropeptide Y receptor type 4; experiment: Intrinsic activity at human NPY Y4 receptor expressed in CHO cells co-expressing Gqi5-mtAEQ assessed as induction of calcium mobilization by aequorin luminescence assay relative to pancreatic polypeptide; format: functional, cell-based
# How it was run: (§1)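 Luminescence was integrated as area under the curve and normalized to the response to 1 µM PP. Data are means ± SEM of at least 3 independent experiments, each run in triplicate.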
# [3] = target: T1, Neuropeptide Y receptor type 4; experiment: Displacement of [3H](2R,7R)-10 from human NPY Y4 receptor expressed in CHO cells co-expressing Gqi5-mtAEQ after 90 mins in presence of L-15 medium by liquid scintillation counting; format: cell-based
# [4] = target: T1, Neuropeptide Y receptor type 4; experiment: Displacement of [3H]18 from human NPY Y4 receptor expressed in CHO cells co-expressing Gqi5-mtAEQ after 90 mins by liquid scintillation counting; format: cell-based
# [5] = target: T2, Neuropeptide Y receptor type 1 (Homo sapiens) (UniProt P25929); experiment: Antagonist activity at human NPY Y1 receptor expressed in human HEL cells assessed as inhibition of the pNPY-stimulated intracellular [Ca2+] mobilization by Fura-2 based luminescence spectrometry; format: functional, cell-based
# T2 sequence (whole entry): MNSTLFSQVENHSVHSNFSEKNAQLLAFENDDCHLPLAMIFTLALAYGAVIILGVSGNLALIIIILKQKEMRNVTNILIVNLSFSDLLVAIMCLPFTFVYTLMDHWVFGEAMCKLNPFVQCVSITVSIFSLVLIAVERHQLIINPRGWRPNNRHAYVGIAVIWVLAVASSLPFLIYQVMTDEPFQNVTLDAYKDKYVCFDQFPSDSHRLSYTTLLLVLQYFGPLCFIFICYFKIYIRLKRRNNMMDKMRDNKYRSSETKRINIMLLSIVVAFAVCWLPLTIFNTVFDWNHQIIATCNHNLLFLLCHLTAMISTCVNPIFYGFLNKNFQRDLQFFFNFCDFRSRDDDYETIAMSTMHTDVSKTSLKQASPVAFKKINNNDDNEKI
# How it was run: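 Functional Y1R assay on HEL cells, which express Y1R endogenously. Intracellular Ca2+ was read with Fura-2 on a luminescence spectrometer. Antagonism is expressed as Kb.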
# [6] = target: T1, Neuropeptide Y receptor type 4; experiment: Agonist activity at human NPY Y4 receptor expressed in HEK293 cells co-expressing CRE-Luc gene assessed as inhibition of forskolin stimulated luciferase activity after 4.5 hrs by luminescence assay; format: functional, cell-based
# How it was run: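 HEK293 cells stably co-transfected with a CRE-controlled firefly luciferase reporter and hY4R, tested in phenol-red-free DMEM, pH 7.4. The maximal inhibition by PP was set to 0% activity (α = 1.0). Data are means ± SEM of at least 3 experiments in triplicate.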
# [7] = target: T1, Neuropeptide Y receptor type 4; experiment: Binding affinity to human NPY Y4 receptor expressed in CHO cells co-expressing Gqi5-mtAEQ assessed as apparent association rate constant after 2 to 180 mins by liquid scintillation counting; format: cell-based; details: tested as the 3H-labelled form
# How it was run: (§2)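 Adherent CHO-hY4-Gqi5-mtAEQ cells (about 90% confluent) in buffer I with 1% BSA and 0.1 mg/mL bacitracin at 22 °C. Tritiated radioligand was applied at 1.5 nM for 2–180 min. Wells were washed twice with ice-cold buffer I, lysed and counted. kobs was taken from ln[Beq/(Beq-Bt)] versus time. Data are means of 3 experiments in triplicate.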
# [8] = target: T1, Neuropeptide Y receptor type 4; experiment: (§3) Binding affinity to human NPY Y4 receptor expressed in CHO cells co-expressing Gqi5-mtAEQ assessed as slow dissociation half life at 1.5 uM incubated for 2 hrs in presence of 200-fold excess of (2R,7R)-Diaminooctanedioyl-bis(Tyr-Arg-Leu-Arg-Tyr-amide)Hexa(hydrotrifluoroacetate) by liquid scintillation counting; format: cell-based; details: tested as the 3H-labelled form
# [9] = target: T3, Neuropeptide Y receptor type 1 (Homo sapiens, UniProt P25929); experiment: Displacement of [3H]UR-MK136 from human NPY Y1 receptor expressed in human MCF7 cells by liquid scintillation counting; format: cell-based
# T3 sequence (P25929 whole entry): T2 sequence (whole entry)
# [10] = target: T1, Neuropeptide Y receptor type 4; experiment: as §3, with “life t1/2(2)” for “life”; format: cell-based; details: tested as the 3H-labelled form
# [11] = target: T1, Neuropeptide Y receptor type 4; experiment: Binding affinity to human NPY Y4 receptor expressed in CHO cells co-expressing Gqi5-mtAEQ assessed as unspecific binding in presence of (2R,7R)-Diaminooctanedioyl-bis(Tyr-Arg-Leu-Arg-Tyr-amide)Hexa(hydrotrifluoroacetate) by liquid scintillation counting; format: cell-based; details: tested as the 3H-labelled form
# [12] = target: T4, Neuropeptide Y receptor type 2 (Homo sapiens, UniProt P49146); experiment: Displacement of [3H]propionyl-pNPY from human NPY Y2 receptor expressed in CHO cells co-expressing Gqi5-mtAEQ after 90 mins by liquid scintillation counting; format: cell-based
# T4 sequence (P49146 whole entry): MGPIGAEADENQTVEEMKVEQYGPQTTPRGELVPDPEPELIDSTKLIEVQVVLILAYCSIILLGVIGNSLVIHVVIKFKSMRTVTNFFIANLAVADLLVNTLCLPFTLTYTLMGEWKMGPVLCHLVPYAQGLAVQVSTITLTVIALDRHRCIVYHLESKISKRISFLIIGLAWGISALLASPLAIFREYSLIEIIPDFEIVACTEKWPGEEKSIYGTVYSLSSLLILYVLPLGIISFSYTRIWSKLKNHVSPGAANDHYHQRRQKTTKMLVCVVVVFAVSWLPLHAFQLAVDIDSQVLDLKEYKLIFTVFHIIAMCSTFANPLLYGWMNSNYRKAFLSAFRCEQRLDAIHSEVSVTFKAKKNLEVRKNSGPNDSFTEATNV
# How it was run: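 Adherent CHO-hY2R-Gqi5-mtAEQ cells in buffer I with 1% BSA and 0.1 mg/mL bacitracin at 22 °C. […] Incubation was 90 min, followed by two ice-cold washes, lysis and scintillation counting.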
# [13] = target: T1, Neuropeptide Y receptor type 4; experiment: Displacement of [3H](2R,7R)-10 from human NPY Y4 receptor expressed in CHO cells co-expressing Gqi5-mtAEQ after 90 mins in presence of sodium-free HEPES buffer by liquid scintillation counting; format: cell-based
# [14] = target: T5, Neuropeptide Y receptor type 5 (Homo sapiens, UniProt Q15761); experiment: Displacement of [3H]propionyl-pNPY from human NPY Y5 receptor expressed in human HEC1b cells after 120 mins by liquid scintillation counting; format: cell-based
# T5 sequence (Q15761 whole entry): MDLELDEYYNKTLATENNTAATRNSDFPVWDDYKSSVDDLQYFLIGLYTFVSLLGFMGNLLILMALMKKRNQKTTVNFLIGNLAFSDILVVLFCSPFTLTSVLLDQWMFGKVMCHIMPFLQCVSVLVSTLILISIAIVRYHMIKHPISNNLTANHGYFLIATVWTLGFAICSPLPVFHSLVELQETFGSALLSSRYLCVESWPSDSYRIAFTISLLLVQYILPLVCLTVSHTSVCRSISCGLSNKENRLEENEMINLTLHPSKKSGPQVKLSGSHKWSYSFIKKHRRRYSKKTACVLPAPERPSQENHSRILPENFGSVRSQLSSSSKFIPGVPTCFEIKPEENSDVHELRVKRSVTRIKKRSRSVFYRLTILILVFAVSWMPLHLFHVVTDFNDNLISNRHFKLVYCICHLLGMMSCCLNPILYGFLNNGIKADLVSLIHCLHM
# How it was run: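 Adherent HEC-1B-hY5 cells in buffer II with 1% BSA and 0.1 mg/mL bacitracin at 22 °C. […] Incubation was 120 min, followed by ice-cold washes, lysis and scintillation counting.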
# [15] = target: T1, Neuropeptide Y receptor type 4; experiment: Binding affinity to human NPY Y4 receptor expressed in CHO cells co-expressing Gqi5-mtAEQ assessed as slow dissociation rate constant preincubated for 2 hrs followed by addition of (2R,7R)-Diaminooctanedioyl-bis(Tyr-Arg-Leu-Arg-Tyr-amide)Hexa(hydrotrifluoroacetate) by liquid scintillation counting; format: cell-based; details: tested as the 3H-labelled form
# [16] = target: T1, Neuropeptide Y receptor type 4; experiment: Binding affinity to human NPY Y4 receptor expressed in CHO cells co-expressing Gqi5-mtAEQ assessed as time required for complete association by liquid scintillation counting; format: cell-based; details: tested as the 3H-labelled form; how it was run: as §2
# [17] = target: T1, Neuropeptide Y receptor type 4; experiment: as §3, with “constant” for “half life”; format: cell-based; details: tested as the 3H-labelled form
# [18] = target: T1, Neuropeptide Y receptor type 4; experiment: Binding affinity to human NPY Y4 receptor expressed in CHO cells co-expressing Gqi5-mtAEQ assessed as fast dissociation rate constant preincubated for 2 hrs followed by addition of (2R,7R)-Diaminooctanedioyl-bis(Tyr-Arg-Leu-Arg-Tyr-amide)Hexa(hydrotrifluoroacetate) by liquid scintillation counting; format: cell-based; details: tested as the 3H-labelled form
# [19] = target: T1, Neuropeptide Y receptor type 4; experiment: Agonist activity at human NPY Y4 receptor expressed in CHO cells co-expressing Gqi5-mtAEQ assessed as induction of calcium mobilization by aequorin luminescence assay; format: functional, cell-based; how it was run: as §1
# [20] = target: T1, Neuropeptide Y receptor type 4; experiment: as §3, with “fast” for “slow”, “life t1/2(1)” for “life”; format: cell-based; details: tested as the 3H-labelled form
# [21] = target: T1, Neuropeptide Y receptor type 4; experiment: Binding affinity to human NPY Y4 receptor expressed in CHO cells co-expressing Gqi5-mtAEQ after 90 mins in presence of sodium-free HEPES buffer by liquid scintillation counting; format: cell-based
# [22] = target: T1, Neuropeptide Y receptor type 4; experiment: Binding affinity to human NPY Y4 receptor expressed in CHO cells co-expressing Gqi5-mtAEQ after 90 mins in presence of L-15 medium by liquid scintillation counting; format: cell-based
# T1 sequence (P50391 whole entry): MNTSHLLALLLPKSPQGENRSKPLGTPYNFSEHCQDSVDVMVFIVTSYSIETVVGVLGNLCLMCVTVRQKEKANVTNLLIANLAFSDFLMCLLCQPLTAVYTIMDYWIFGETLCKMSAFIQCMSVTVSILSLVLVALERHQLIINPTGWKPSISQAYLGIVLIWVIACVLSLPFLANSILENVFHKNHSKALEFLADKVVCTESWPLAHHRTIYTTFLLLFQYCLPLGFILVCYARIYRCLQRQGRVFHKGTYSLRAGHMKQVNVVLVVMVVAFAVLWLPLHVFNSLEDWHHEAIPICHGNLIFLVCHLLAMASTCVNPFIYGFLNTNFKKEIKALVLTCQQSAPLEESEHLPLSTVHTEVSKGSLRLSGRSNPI
SMILES,Intrinsic activity [1],Intrinsic activity [2],Ki [3] [nM],Ki [4] [nM],Kb [5] [nM],EC50 [6] [nM],Ki [9] [nM],Ki [12] [nM],Ki [13] [nM],Ki [14] [nM],EC50 [19] [nM],further results
CC(C)C[C@H](NC(=O)[C@H](CCCNC(=N)N)NC(=O)[C@H](Cc1ccc(O)cc1)NC(=O)[C@H](N)CCCC[C@@H](N)C(=O)N[C@@H](Cc1ccc(O)cc1)C(=O)N[C@@H](CCCNC(=N)N)C(=O)N[C@@H](CC(C)C)C(=O)N[C@@H](CCCNC(=N)N)C(=O)N[C@@H](Cc1ccc(O)cc1)C(N)=O)C(=O)N[C@@H](CCCNC(=N)N)C(=O)N[C@@H](Cc1ccc(O)cc1)C(N)=O,1.03,0.75,2,0.18,9.5,1.6,,,,,,
[3H]CC([3H])C(=O)N[C@@H](CCCC[C@H](N)C(=O)N[C@@H](Cc1ccc(O)cc1)C(=O)N[C@@H](CCCNC(=N)N)C(=O)N[C@@H](CC(C)C)C(=O)N[C@@H](CCCNC(=N)N)C(=O)N[C@@H](Cc1ccc(O)cc1)C(N)=O)C(=O)N[C@@H](Cc1ccc(O)cc1)C(=O)N[C@@H](CCCNC(=N)N)C(=O)N[C@@H](CC(C)C)C(=O)N[C@@H](CCCNC(=N)N)C(=O)N[C@@H](Cc1ccc(O)cc1)C(N)=O (stereo partly drawn),,,,,,,,,,,,Kd [21]: 0.67 nM; Kd [22]: 9.8 nM
NCCN(CCNC(=O)c1ccc(C(=O)NCCOCCOCCNC(=O)/N=C(/N)NCCC[C@@H](NC(=O)C(c2ccccc2)c2ccccc2)C(=O)NCc2ccc(O)cc2)cc1)CCNC(=O)c1ccc(C(=O)NCCOCCOCCNC(=O)/N=C(/N)NCCC[C@@H](NC(=O)C(c2ccccc2)c2ccccc2)C(=O)NCc2ccc(O)cc2)cc1,,,150,630,,,,,,,,

# Now from value to compound, other results behind:
Intrinsic activity [1],Intrinsic activity [2],Ki [3] [nM],Ki [4] [nM],Kb [5] [nM],EC50 [6] [nM],Ki [9] [nM],Ki [12] [nM],Ki [13] [nM],Ki [14] [nM],EC50 [19] [nM],SMILES,further results
1,0.76,6.3,0.32,,4,400,420,0.87,710,14,CCC(=O)N[C@@H](CCCC[C@H](N)C(=O)N[C@@H](Cc1ccc(O)cc1)C(=O)N[C@@H](CCCNC(=N)N)C(=O)N[C@@H](CC(C)C)C(=O)N[C@@H](CCCNC(=N)N)C(=O)N[C@@H](Cc1ccc(O)cc1)C(N)=O)C(=O)N[C@@H](Cc1ccc(O)cc1)C(=O)N[C@@H](CCCNC(=N)N)C(=O)N[C@@H](CC(C)C)C(=O)N[C@@H](CCCNC(=N)N)C(=O)N[C@@H](Cc1ccc(O)cc1)C(N)=O,K [7]: 0.0467 min⁻¹; T1/2 [8]: 1.36 h; T1/2 [10]: 4.82 h; Activity [11]: 10%; K [15]: 0.0024 min⁻¹; TIME [16]: 1.67 h; K [17]: 0.0085 min⁻¹; K [18]: 0.0329 min⁻¹; T1/2 [20]: 0.352 h
1.06,0.8,,,25.3,1.7,410,730,1.2,140,6.4,CC(C)C[C@H](NC(=O)[C@H](CCCNC(=N)N)NC(=O)[C@H](Cc1ccc(O)cc1)NC(=O)CCCCCCC(=O)N[C@@H](Cc1ccc(O)cc1)C(=O)N[C@@H](CCCN/C(N)=N/C(=O)NCCCCN)C(=O)N[C@@H](CC(C)C)C(=O)N[C@@H](CCCNC(=N)N)C(=O)N[C@@H](Cc1ccc(O)cc1)C(N)=O)C(=O)N[C@@H](CCCNC(=N)N)C(=O)N[C@@H](Cc1ccc(O)cc1)C(N)=O (I: Y[X2]LRY-NH2 / II: YRLRY-NH2; linker I:N-II:N via Suberoyl),
